This passage reports Activity and inhibition results from ChEMBL document CHEMBL1811866, “Design, synthesis, and biological evaluation of abiotic, non-lactone modulators of LuxR-type quorum sensing” (Bioorg Med Chem, 2011).

Structures are written as SMILES.

Type in all cases: functional
The target in experiment [1] is T1, Transcriptional activator protein LuxR (Aliivibrio fischeri) (UniProt P12746).
T1 sequence (whole entry): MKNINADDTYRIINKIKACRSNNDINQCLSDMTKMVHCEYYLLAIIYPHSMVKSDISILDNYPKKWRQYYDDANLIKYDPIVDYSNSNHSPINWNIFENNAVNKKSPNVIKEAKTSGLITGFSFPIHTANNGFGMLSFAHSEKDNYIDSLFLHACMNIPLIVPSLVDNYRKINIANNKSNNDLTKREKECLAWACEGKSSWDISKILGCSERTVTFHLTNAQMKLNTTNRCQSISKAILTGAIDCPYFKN
Nature of the experiment: Agonist activity at Vibrio fischeri ESI 114 (delta-LuxI) LuxR assessed as activation of quorum sensing at 10 uM relative to OHHL. The method, boiled down:
(§1)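 LuxR reporter in V. fischeri ESI 114 (Δ-LuxI), compounds screened at 10 μM in triplicate. For inhibition, cells challenged with 2 μM OHHL. Agonism normalized to native ligand at 100 μM. Negative controls with no ligand subtracted as background.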

Experiment [2] deals with T2, Transcriptional activator protein TraR (Agrobacterium tumefaciens) (UniProt P33905).
T2 sequence (whole entry): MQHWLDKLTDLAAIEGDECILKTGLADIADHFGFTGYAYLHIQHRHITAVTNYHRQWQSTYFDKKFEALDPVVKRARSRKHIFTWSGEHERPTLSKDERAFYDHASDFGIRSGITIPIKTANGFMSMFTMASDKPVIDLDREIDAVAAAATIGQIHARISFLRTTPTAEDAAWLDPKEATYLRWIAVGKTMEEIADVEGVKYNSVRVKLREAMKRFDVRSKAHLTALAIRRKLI
Nature of the experiment: Agonist activity at Agrobacterium tumefaciens WCF (pCF372) TraR assessed as activation of quorum sensing at 10 uM relative to OOHL.

Experiment [3] relates to Escherichia coli DH5[alpha]. The experiment can be described thus: Antagonist activity at Escherichia coli DH5alpha (pJN105L + pSC11) LasR assessed as inhibition of N-(3-oxo)-dodecanoyl HL-induced quorum sensing activation at 10 uM relative to untreated control.
Experiment [4] has as its system Escherichia coli DH5[alpha]. The experiment can be described thus: Agonist activity at Escherichia coli DH5alpha (pJN105L + pSC11) LasR assessed as activation of quorum sensing at 10 uM relative to N-(3-oxo)-dodecanoyl HL.
The target in experiment [5] is T3, Transcriptional activator protein LasR (Pseudomonas aeruginosa (strain ATCC 15692 / PAO1 / 1C / PRS 101 / LMG12228)) (UniProt P25084).
T3 sequence (whole entry): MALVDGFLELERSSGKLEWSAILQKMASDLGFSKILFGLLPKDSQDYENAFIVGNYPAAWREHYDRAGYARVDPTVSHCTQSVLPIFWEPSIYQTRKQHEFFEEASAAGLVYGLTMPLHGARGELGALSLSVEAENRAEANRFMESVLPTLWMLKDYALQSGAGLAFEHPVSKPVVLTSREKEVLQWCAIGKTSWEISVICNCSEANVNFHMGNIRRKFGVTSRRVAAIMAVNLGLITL
The experiment can be described thus: Agonist activity at Pseudomonas aeruginosa PAO1 MW1 (pUM15) LasR assessed as activation of quorum sensing at 10 uM relative to N-(3-oxo)-dodecanoyl HL. The method, boiled down: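 P. aeruginosa PAO1 MW1 grown overnight at 30 °C in LB/MOPS pH 7 with carbenicillin (300 µg/mL). Subcultured 1:10 at 37 °C to OD 0.25–0.30 and plated with compound only, no native ligand. Incubated with shaking at 37 °C for 8 h. OD and fluorescence then read.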

For experiment [6], the target named is T1, Transcriptional activator protein LuxR (Aliivibrio fischeri). The experiment can be described thus: Antagonist activity at Vibrio fischeri ESI 114 (delta-LuxI) LuxR assessed as inhibition of OHHL-induced quorum sensing activation at 10 uM relative to untreated control. In short, it runs like this: as §1
Experiment [7] concerns the target T3, Transcriptional activator protein LasR (Pseudomonas aeruginosa (strain ATCC 15692 / PAO1 / 1C / PRS 101 / LMG12228)). Nature of the experiment: Antagonist activity at Pseudomonas aeruginosa PAO1 MW1 (pUM15) LasR assessed as inhibition of N-(3-oxo)-dodecanoyl HL-induced quorum sensing activation at 10 uM relative to untreated control. In short, it runs like this:
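P. aeruginosa PAO1 MW1 colony grown overnight at 30 °C in LB with MOPS at pH 7 plus carbenicillin (300 µg/mL). Diluted 1:10 and shaken at 37 °C to OD 0.25–0.30. OdDHL added to the subculture at 1 μM final, then plated with test compound. Plates shaken at 37 °C for 8 h, then optical density and fluorescence read.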

Experiment [8] concerns the target T2, Transcriptional activator protein TraR (Agrobacterium tumefaciens). Nature of the experiment: Antagonist activity at Agrobacterium tumefaciens WCF (pCF372) TraR assessed as inhibition of OOHL-induced quorum sensing activation at 10 uM relative to untreated control.

Usually inhibition stands for the drop in the measured response relative to a control, in per cent. Regarding `CCCCCCCCCC(=O)CC(=O)Nc1cc(-c2ccc(Cl)cc2)nn1C`, the Activity in experiment [1] was 3%; in experiment [2], -2%; in experiment [4] it was 0%; in experiment [5] it was 0%. Also, the inhibition in experiment [3] was 0%; in experiment [6], 2%; in experiment [7] it was 0%.
Consider `CCCCCCCCCC(=O)CC(=O)NCc1ccccc1F`, for which the Activity in experiment [1] was 2%; in experiment [2], -1%; in experiment [4] it was 0%; in experiment [5] it was 0%. The values for the inhibition in experiment [3] and in experiment [7] were 38% and 13%, respectively.
For `CCCCCCCCCC(=O)CC(=O)NCCC1=CCCCC1`, the Activity in experiment [1] is 3%; in experiment [2], -1%; in experiment [4] it was 0%; in experiment [5] it was 4%. For the same molecule, the inhibition was 10% in experiment [3], 35% in experiment [6] and -7% in experiment [7].
For the molecule `CCCCCCCCCC(=O)Nc1ccccc1`, the Activity is 7% in experiment [1], 3% in experiment [4] and 0% in experiment [5]. Moreover, the inhibition came out at 20% in experiment [3], 2% in experiment [6] and 5% in experiment [7].
For `O=C(Cc1cccc([N+](=O)[O-])c1)NC1CCCC1`, the Activity worked out at 33% in experiment [1], 0% in experiment [4] and 0% in experiment [5]. Moreover, the inhibition was 29% in experiment [3], 62% in experiment [6] and -5% in experiment [7].
`CCCCCCCCCC(=O)CC(=O)Nc1ccccc1`: the Activity in experiment [1] amounted to 2%; in experiment [2], 1%; in experiment [4], 3%; in experiment [5], 1%. Besides, the inhibition in experiment [3] stood at 54%; in experiment [6], 12%; in experiment [7], 29%.
Regarding `O=C(CCCc1c[nH]c2ccccc12)NC1CCCC1`, the Activity in experiment [1] was 4%; in experiment [4] it was 0%; in experiment [5], 2%. For the same molecule, the inhibition in experiment [3] was 20%; in experiment [6], 25%; in experiment [7] it was -10%.
As to `CCOC(=O)CNC(=O)Cc1ccccc1`, the Activity in experiment [1], in experiment [4] and in experiment [5] was 0% in each case. Moreover, the inhibition was 38% in experiment [3], 15% in experiment [6] and -10% in experiment [7].
On to `CCOC(=O)CNC(=O)Cc1ccc(SC(F)(F)F)cc1`, for which the Activity in experiment [1], in experiment [4] and in experiment [5] was 0% each time. Besides, the results for the inhibition in experiment [3] and in experiment [6] were 33% and 43%, respectively.
As to `CCCCCCCCCC(=O)CC(=O)NCc1ccc(F)cc1`, the Activity worked out at 1% in experiment [1], 0% in experiment [2], 0% in experiment [4] and 0% in experiment [5]. In addition, the inhibition in experiment [3] and in experiment [7] was 13% throughout.
On to `O=C(Cc1ccc(Br)cc1)NC1CCCC1`, for which the Activity in experiment [1], in experiment [4] and in experiment [5] was 0% each time. Further, the inhibition in experiment [3] came to 11%; in experiment [6], 35%.
With `CCCCCCCCCC(=O)CC(=O)NCC(=O)OCC`, the Activity in experiment [1] turned out to be 8%; in experiment [2], 2%; in experiment [4], 51%; in experiment [5], 12%. In addition, the inhibition in experiment [8] was -3%; in experiment [7], 11%.
In the case of `O=C(Cc1ccc(Br)cc1)Nc1ccccc1`, the Activity came out at 0% in experiment [1], 3% in experiment [4] and 0% in experiment [5]. Besides, the results for the inhibition in experiment [3], in experiment [6] and in experiment [7] were 20%, 1% and 12%, respectively.
Regarding `COc1ccc(CC(=O)NC2CCCC2)cc1`, the Activity in experiment [1] is 3%; in experiment [4], 6%; in experiment [5], 0%. The inhibition in experiment [3] was 24%; in experiment [6] it was 18%; in experiment [7], -1%.
Regarding `CCOC(=O)CNC(=O)Cc1ccc(Br)cc1`, the Activity in experiment [1], in experiment [4] and in experiment [5] was 0% in each case. Moreover, the inhibition in experiment [3] stood at 33%; in experiment [6] it was 14%.
In the case of `CCCCCCCCCC(=O)CC(=O)NCc1c(F)cccc1F`, the Activity in experiment [1] was 5%; in experiment [2], -1%; in experiment [4], 1%; in experiment [5] it was 0%. Besides, the results for the inhibition in experiment [3] and in experiment [7] were 13% and 5%, respectively.
Turning to `CCCCCCCCCC(=O)CC(=O)NCc1ccc(OC)c(OC)c1`, the Activity in experiment [1] worked out at 1%; in experiment [2] it was 0%; in experiment [4], 1%; in experiment [5] it was 0%. The inhibition is -10% in experiment [8], 13% in experiment [3] and 9% in experiment [7].
As to `O=C(Cc1ccccc1)NC1CCCC1`, the Activity in experiment [1], in experiment [4] and in experiment [5] was 0% in each case. The inhibition in experiment [3] was 11%; in experiment [6], 19%; in experiment [7], 1%.
For the molecule `CCOC(=O)CNC(=O)CCc1ccc(Cl)cc1`, the Activity in experiment [1], in experiment [4] and in experiment [5] was 0% in each case. Moreover, the inhibition in experiment [3] was 38%; in experiment [6] it was 14%; in experiment [7] it was -5%.
On to `CCCCCCCCCC(=O)CC(=O)NCc1cc(F)cc(F)c1`, for which the Activity in experiment [1] is 3%; in experiment [2] it was -1%; in experiment [4], 0%; in experiment [5], 0%. For the same molecule, the inhibition is -10% in experiment [8], 22% in experiment [3] and 16% in experiment [7].
In the case of `CCOC(=O)CNC(=O)CCc1cccc(I)c1`, the Activity in experiment [1], in experiment [4] and in experiment [5] was 0% each time. In addition, the inhibition in experiment [3] is 38%; in experiment [6], 89%.
Turning to `CCOC(=O)CNC(=O)Cc1cccc([N+](=O)[O-])c1`, the Activity in experiment [1] was 0%; in experiment [4] it was 93%; in experiment [5], 0%. Further, the inhibition in experiment [3] was 41%; in experiment [6], 19%.
With `O=C(Cc1cccc([N+](=O)[O-])c1)Nc1ccccc1`, the Activity in experiment [1] amounted to 0%; in experiment [4] it was 0%; in experiment [5], 1%. The inhibition in experiment [3] was found to be 12%; in experiment [6], 0%; in experiment [7], 0%.
`O=C(Cc1ccc(-c2ccccc2)cc1)NC1CCCC1`: the Activity stood at 5% in experiment [1], 0% in experiment [4] and 1% in experiment [5]. Moreover, the inhibition in experiment [3] is 4%; in experiment [6] it was 17%.
Take `CCCCCCCCCC(=O)CC(=O)NCCC(c1ccccc1)c1ccccc1`: the Activity was 6% in experiment [1], -1% in experiment [2], 0% in experiment [4] and 0% in experiment [5]. Moreover, the inhibition is -6% in experiment [8], 17% in experiment [3] and 8% in experiment [7].
With `CCOC(=O)CNC(=O)CCc1ccc(OC)cc1`, the Activity in experiment [1], in experiment [4] and in experiment [5] was 0% throughout. Moreover, the inhibition in experiment [3] is 36%; in experiment [6], 40%; in experiment [7] it was -6%.
